In ChEMBL document CHEMBL1147863, “Synthesis, antimicrobial activities and cytogenetic studies of newer diazepino quinoline derivatives via Vilsmeier-Haack reaction” (2007):
Activity calls are given as the source filed them. The calls are words filed in the database; no cut-off is given here.

Tests used:
Escherichia coli [1] = assay: Antibacterial activity against Escherichia coli at 0.125% (w/v) concentration after 24 hrs by disc diffusion method; assay type: functional
How it was run: (§1)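 Disc diffusion on nutrient agar (pH 7.5 ± 0.2) swabbed with bacterial culture; compounds dissolved in chloroform at 0.125%, 0.25% or 0.5% w/v, soaked onto 5 mm filter paper discs placed on seeded plates. Incubated 35 ± 2 °C, 24 h; inhibition zone diameter (mm) measured, minus zone from solvent-only plate.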

Aeromonas hydrophila [2] = assay: Antibacterial activity against Aeromonas hydrophila at 0.125% (w/v) concentration after 24 hrs by disc diffusion method; assay type: functional; how it was run: as §1
Talaromyces funiculosus [3] = assay: Antifungal activity against Penicillium funiculosum at 0.5% (w/v) concentration by disc diffusion method; assay type: functional
How it was run: (§2)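 Potato dextrose agar plates were seeded with a spore suspension (10⁶ spores/mL). Compounds in acetone at a final 0.5%, 1% or 2% w/v were loaded onto 5 mm filter-paper discs. Plates were incubated at 28 ± 2 °C for four days. Zone diameter was measured after subtracting the acetone-only plate zone, with carbendazim as standard.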

Fusarium oxysporum [4] = assay: Antifungal activity against Fusarium oxysporum at 2% (w/v) concentration by disc diffusion method; assay type: functional; how it was run: as §2
[5] = Induction of chromosomal aberration in human peripheral blood leukocytes assessed as number of chromatid breaks at 20 ug/mL after 48 hrs; assay type: functional, Leukocyte
How it was run: (§3)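 Leukocytes from venous blood of three healthy non-smoking male donors, cultured at 37 °C for 72 h in McCoy's 5a with AB serum and PHA. Compound in 1% acetone was added at 0, 24 or 48 h after culture initiation (72, 48 or 24 h exposure), with water and acetone controls and triplicate cultures. Colchicine was added before harvest, then KCl hypotonic, fixation and Giemsa staining. Gaps and breaks were counted in 350 metaphases per treatment.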

Escherichia coli [6] = assay: Antibacterial activity against Escherichia coli at 0.5% (w/v) concentration by after 24 hrs by disc diffusion method; assay type: functional; how it was run: as §1
[7] = Induction of chromosomal aberration in human peripheral blood leukocytes assessed as number of chromatid gaps at 20 ug/mL after 48 hrs; assay type: functional, Leukocyte; how it was run: as §3
Alternaria macrospora [8] = assay: Antifungal activity against Alternaria macrospora at 1% (w/v) concentration by disc diffusion method; assay type: functional; how it was run: as §2
Alternaria macrospora [9] = assay: Antifungal activity against Alternaria macrospora at 2% (w/v) concentration by disc diffusion method; assay type: functional; how it was run: as §2
Fusarium oxysporum [10] = assay: Antifungal activity against Fusarium oxysporum at 1% (w/v) concentration by disc diffusion method; assay type: functional; how it was run: as §2
Salmonella typhi [11] = assay: Antibacterial activity against Salmonella typhi at 0.5% (w/v) concentration after 24 hrs by disc diffusion method; assay type: functional, Salmonella enterica subsp. enterica serovar Typhi
How it was run: (§4)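 Disc diffusion on nutrient agar (pH 7.5 ± 0.2) swabbed with bacteria. Compounds were dissolved in chloroform at a final 0.125%, 0.25% or 0.5% w/v and loaded onto 5 mm filter-paper discs. Plates were incubated at 35 ± 2 °C for 24 h. The inhibition-zone diameter (mm) was reported after subtracting the zone of the solvent-only plate.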

Escherichia coli [12] = assay: Antibacterial activity against Escherichia coli at 0.25% (w/v) concentration after 24 hrs by disc diffusion method; assay type: functional; how it was run: as §1
[13] = Induction of chromosomal aberration in human peripheral blood leukocytes assessed as number of chromatid breaks at 20 ug/mL after 24 hrs; assay type: functional, Leukocyte; how it was run: as §3
Aeromonas hydrophila [14] = assay: Antibacterial activity against Aeromonas hydrophila at 0.5% (w/v) concentration after 24 hrs by disc diffusion method; assay type: functional; how it was run: as §1
Aspergillus flavus [15] = assay: Antifungal activity against Aspergillus flavus at 2% (w/v) concentration by disc diffusion method; assay type: functional; how it was run: as §2
Aeromonas hydrophila [16] = assay: Antibacterial activity against Aeromonas hydrophila at 0.25% (w/v) concentration after 24 hrs by disc diffusion method; assay type: functional; how it was run: as §1
Fusarium oxysporum [17] = assay: Antifungal activity against Fusarium oxysporum at 0.5% (w/v) concentration by disc diffusion method; assay type: functional; how it was run: as §2
Talaromyces funiculosus [18] = assay: Antifungal activity against Penicillium funiculosum at 2% (w/v) concentration by disc diffusion method; assay type: functional; how it was run: as §2
Aspergillus flavus [19] = assay: Antifungal activity against Aspergillus flavus at 0.5% (w/v) concentration by disc diffusion method; assay type: functional; how it was run: as §2
Talaromyces funiculosus [20] = assay: Antifungal activity against Penicillium funiculosum at 1% (w/v) concentration by disc diffusion method; assay type: functional; how it was run: as §2
Salmonella typhi [21] = assay: Antibacterial activity against Salmonella typhi at 0.125% (w/v) concentration after 24 hrs by disc diffusion method; assay type: functional, Salmonella enterica subsp. enterica serovar Typhi; how it was run: as §4
Aspergillus flavus [22] = assay: Antifungal activity against Aspergillus flavus at 1% (w/v) concentration by disc diffusion method; assay type: functional; how it was run: as §2
Alternaria macrospora [23] = assay: Antifungal activity against Alternaria macrospora at 0.5% (w/v) concentration by disc diffusion method; assay type: functional; how it was run: as §2
Salmonella typhi [24] = assay: Antibacterial activity against Salmonella typhi at 0.25% (w/v) concentration after 24 hrs by disc diffusion method; assay type: functional, Salmonella enterica subsp. enterica serovar Typhi; how it was run: as §4
[25] = Induction of chromosomal aberration in human peripheral blood leukocytes assessed as number of chromatid gaps at 20 ug/mL after 24 hrs; assay type: functional, Leukocyte; how it was run: as §3

| Compound | inhibition zone (IZ) (Aeromonas hydrophila [2]) | inhibition zone (IZ) (Fusarium oxysporum [4]) | inhibition zone (IZ) (Escherichia coli [6]) | inhibition zone (IZ) (Alternaria macrospora [8]) | inhibition zone (IZ) (Alternaria macrospora [9]) | inhibition zone (IZ) (Fusarium oxysporum [10]) | inhibition zone (IZ) (Salmonella typhi [11]) | inhibition zone (IZ) (Escherichia coli [12]) | Activity [13] | inhibition zone (IZ) (Aeromonas hydrophila [14]) | inhibition zone (IZ) (Aspergillus flavus [15]) | inhibition zone (IZ) (Aeromonas hydrophila [16]) | inhibition zone (IZ) (Fusarium oxysporum [17]) | inhibition zone (IZ) (Talaromyces funiculosus [18]) | inhibition zone (IZ) (Aspergillus flavus [19]) | inhibition zone (IZ) (Talaromyces funiculosus [20]) | inhibition zone (IZ) (Salmonella typhi [21]) | inhibition zone (IZ) (Aspergillus flavus [22]) | inhibition zone (IZ) (Alternaria macrospora [23]) | inhibition zone (IZ) (Salmonella typhi [24]) | further results |
| --- | --- | --- | --- | --- | --- | --- | --- | --- | --- | --- | --- | --- | --- | --- | --- | --- | --- | --- | --- | --- | --- |
| Cc1ccc(C)c2c(Cl)c3c(nc12)C=CNN=C3 | 4 mm | 15 mm | 9 mm | 11 mm | 17 mm | 11 mm | 14 mm | 5 mm | 0.9% | 11 mm | 16 mm | 8 mm | 4 mm | 17 mm | 4 mm | 10 mm | 5 mm | 9 mm | 7 mm | 9 mm | inhibition zone (IZ) (Escherichia coli [1]): 2 mm; inhibition zone (IZ) (Talaromyces funiculosus [3]): 5 mm; Activity [5]: 0.3%; Activity [7]: 0.9%; Activity [25]: 2% |
| Cc1cccc2c(Cl)c3c(nc12)C=CNN=C3 | 4 mm | 10 mm | 6 mm | 6 mm | 10 mm | 6 mm | 12 mm | 2 mm | 0.3% | 11 mm | 8 mm | 7 mm | 2 mm | 10 mm | 2 mm | 3 mm | 5 mm | 4 mm | 3 mm | 7 mm | Activity (Escherichia coli [1]): inactive; Activity (Talaromyces funiculosus [3]): inactive; Activity [25]: 0.6% |
